Values after ≈ are worked out from the molar mass of the structure shown.
Tested on: Moloney murine sarcoma virus
Test: Compound was tested for anti-retroviral activity against moloney murine sarcoma virus (MSV) in murine C3H/3T3 embryo fibroblast cell culture
Type: functional, organism-based
Details: not given
How it was run: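 C3H/3T3 fibroblasts were seeded at 5 × 10⁵ cells/mL. After 24 h they were infected with 80 focus-forming units of MSV for 90-120 min at 37 °C; the virus came from tumours induced by intramuscular inoculation of 3-day-old NMRI mice. The medium was then replaced with fresh medium containing various compound concentrations. Transformation was scored microscopically after 6 days.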

Compared with `C[C@@H](Cn1nnc2c(O)nc(N)nc21)OCP(=O)(O)O`, `C[C@H](Cn1nnc2c(N)nc(N)nc21)OCP(=O)(O)O` is 17-fold lower in IC50: 27 µg/mL (≈ 88.8 µM) for the first, 1.58 µg/mL (≈ 5.21 µM) for the second.

`Nc1nc(N)c2nnn(C[C@H](O)CO)c2n1` and `Nc1ncnc2nn(C[C@H](O)CO)nc12` cannot be ordered by IC50: > 40 µg/mL for the first, > 100 µg/mL for the second.

First: C[C@H](Cn1nc2ncnc(N)c2n1)OCP(=O)(O)O
Second: Nc1ncnc2c1nnn2CCOCP(=O)(O)O
The IC50 of the first is 4.2-fold lower: 2.9 µg/mL (≈ 10.1 µM) for the first, 12.1 µg/mL (≈ 44.1 µM) for the second.

Tested on: Human immunodeficiency virus 1
Test: Inhibition of human immunodeficiency virus-1 (HIV-1) induced cytopathicity in CEM cells
Type: functional, organism-based
Details: Human immunodeficiency virus 1, CCRF-CEM
How it was run: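 CEM cells (~3 × 10⁵ cells/mL) were infected with HIV-1(IIIB) at 100 CCID50 per µL. Infected cells were plated with compound dilutions and incubated 4 days at 37 °C. Giant cell formation was then examined microscopically.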

`C[C@@H](Cn1nnc2c(O)nc(N)nc21)OCP(=O)(O)O` and `C[C@H](Cn1nnc2c(N)nc(N)nc21)OCP(=O)(O)O` are within 1.5-fold of each other in IC50: 40 µg/mL (≈ 131 µM) for the first, 30 µg/mL (≈ 98.9 µM) for the second.

`Nc1nc(N)c2nnn(C[C@H](O)CO)c2n1` and `Nc1ncnc2nn(C[C@H](O)CO)nc12` cannot be ordered by IC50: > 100 µg/mL for the first, > 100 µg/mL for the second.

For `C[C@H](Cn1nc2ncnc(N)c2n1)OCP(=O)(O)O`, the IC50 was > 100 µg/mL.

Tested on: Human immunodeficiency virus 2
Test: Inhibition of human immunodeficiency virus-2 (HIV-2) induced cytopathicity in CEM cells
Type: functional, organism-based
Details: Human immunodeficiency virus 2, CCRF-CEM

Compared with `C[C@@H](Cn1nnc2c(O)nc(N)nc21)OCP(=O)(O)O`, `C[C@H](Cn1nnc2c(N)nc(N)nc21)OCP(=O)(O)O` is 2.1-fold lower in IC50: 85 µg/mL (≈ 279 µM) for the first, 40 µg/mL (≈ 132 µM) for the second.

`Nc1nc(N)c2nnn(C[C@H](O)CO)c2n1` and `Nc1ncnc2nn(C[C@H](O)CO)nc12` cannot be ordered by IC50: > 100 µg/mL for the first, > 100 µg/mL for the second.

With `C[C@H](Cn1nc2ncnc(N)c2n1)OCP(=O)(O)O` the IC50 was > 100 µg/mL.

Tested on: not listed separately
Test: Antiviral activity against herpes simplex virus-1 KOS in E6SM cell culture
Type: functional, cell-based
Details: Human alphaherpesvirus 1, E6SM
How it was run: (§1)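 Confluent cell monolayers in microtiter trays were inoculated with 100 CCID50 of virus. After 1 h adsorption the residual virus was removed. Cells were then incubated with serial compound concentrations (400, 200, 100, ... µg/mL). Cytopathicity was scored once it was complete in untreated infected controls. The value is the 50% inhibitory concentration, or the concentration reducing plaque formation by 50%, in µg/mL.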

`C[C@@H](Cn1nnc2c(O)nc(N)nc21)OCP(=O)(O)O` and `C[C@H](Cn1nnc2c(N)nc(N)nc21)OCP(=O)(O)O` are the same in IC50: 300 µg/mL (≈ 986 µM) for the first, 300 µg/mL (≈ 989 µM) for the second.

`Nc1nc(N)c2nnn(C[C@H](O)CO)c2n1` and `Nc1ncnc2nn(C[C@H](O)CO)nc12` cannot be ordered by IC50: > 100 µg/mL for the first, > 200 µg/mL for the second.

Going from `C[C@H](Cn1nc2ncnc(N)c2n1)OCP(=O)(O)O` to `Nc1ncnc2c1nnn2CCOCP(=O)(O)O`, the IC50 rises from 150 µg/mL (≈ 520 µM) to > 200 µg/mL.

Tested on: Human alphaherpesvirus 1
Test: Antiviral activity against thymidine kinase deficient herpes simplex virus-1 HSV-1 TK- B2006 strain in E6SM cell culture
Type: functional, organism-based
Details: Human alphaherpesvirus 1, E6SM
How it was run: as §1

Going from `C[C@@H](Cn1nnc2c(O)nc(N)nc21)OCP(=O)(O)O` to `C[C@H](Cn1nnc2c(N)nc(N)nc21)OCP(=O)(O)O`, the IC50 falls from > 400 µg/mL to 300 µg/mL (≈ 989 µM).

Going from `C[C@H](Cn1nc2ncnc(N)c2n1)OCP(=O)(O)O` to `Nc1ncnc2c1nnn2CCOCP(=O)(O)O`, the IC50 rises from 150 µg/mL (≈ 520 µM) to > 200 µg/mL.

Tested on: not listed separately
Test: Antiviral activity against thymidine kinase deficient herpes simplex virus-1 HSV-1 TK- VMW-1837 strain in E6SM cell culture
Type: functional, cell-based
Details: Human alphaherpesvirus 1, E6SM
How it was run: as §1

`C[C@@H](Cn1nnc2c(O)nc(N)nc21)OCP(=O)(O)O` and `C[C@H](Cn1nnc2c(N)nc(N)nc21)OCP(=O)(O)O` are the same in IC50: 300 µg/mL (≈ 986 µM) for the first, 300 µg/mL (≈ 989 µM) for the second.

First: C[C@H](Cn1nc2ncnc(N)c2n1)OCP(=O)(O)O
Second: Nc1ncnc2c1nnn2CCOCP(=O)(O)O
The IC50 of the first is lower: 100 µg/mL (≈ 347 µM) for the first, > 200 µg/mL for the second.

Tested on: Vaccinia virus
Test: Antiviral activity against vaccinia virus (VV) in E6SM cell culture
Type: functional, organism-based
Details: Orthopoxvirus vaccinia

First: C[C@@H](Cn1nnc2c(O)nc(N)nc21)OCP(=O)(O)O
Second: C[C@H](Cn1nnc2c(N)nc(N)nc21)OCP(=O)(O)O
The IC50 of the first is lower: 300 µg/mL (≈ 986 µM) for the first, > 400 µg/mL for the second.

`C[C@H](Cn1nc2ncnc(N)c2n1)OCP(=O)(O)O` and `Nc1ncnc2c1nnn2CCOCP(=O)(O)O` cannot be ordered by IC50: > 400 µg/mL for the first, > 400 µg/mL for the second.

Tested on: Human alphaherpesvirus 2
Test: Antiviral activity in herpes simple virus-2 (HSV-2) Lyons strain in E6SM cell culture
Type: functional, organism-based
Details: Human alphaherpesvirus 2, E6SM
How it was run: as §1

`C[C@@H](Cn1nnc2c(O)nc(N)nc21)OCP(=O)(O)O` and `C[C@H](Cn1nnc2c(N)nc(N)nc21)OCP(=O)(O)O` are the same in IC50: 300 µg/mL (≈ 986 µM) for the first, 300 µg/mL (≈ 989 µM) for the second.

Compared with `C[C@H](Cn1nc2ncnc(N)c2n1)OCP(=O)(O)O`, `Nc1ncnc2c1nnn2CCOCP(=O)(O)O` is higher in IC50: 100 µg/mL (≈ 347 µM) for the first, > 200 µg/mL for the second.

Tested on: Human alphaherpesvirus 3
Test: Antiviral activity in TK+ varicella zoster virus (VZV) YS strain in HEL cell culture
Type: functional, organism-based
Details: Human alphaherpesvirus 3, HEL

Going from `C[C@@H](Cn1nnc2c(O)nc(N)nc21)OCP(=O)(O)O` to `C[C@H](Cn1nnc2c(N)nc(N)nc21)OCP(=O)(O)O`, the IC50 rises from 4 µg/mL (≈ 13.1 µM) to > 50 µg/mL.

`Nc1nc(N)c2nnn(C[C@H](O)CO)c2n1` and `Nc1ncnc2c1nnn2CCOCP(=O)(O)O` cannot be ordered by IC50: > 50 µg/mL for the first, > 100 µg/mL for the second.

`C[C@H](Cn1nc2ncnc(N)c2n1)OCP(=O)(O)O` gave an IC50 of 5 µg/mL (≈ 17.3 µM).

Tested on: Human betaherpesvirus 5
Test: Antiviral activity against cytomegalovirus (CMV) AD169 strain in HEL cell culture
Type: functional, organism-based
Details: Human betaherpesvirus 5, HEL
How it was run: as §1

`C[C@@H](Cn1nnc2c(O)nc(N)nc21)OCP(=O)(O)O` and `C[C@H](Cn1nnc2c(N)nc(N)nc21)OCP(=O)(O)O` cannot be ordered by IC50: > 40 µg/mL for the first, > 50 µg/mL for the second.

`Nc1nc(N)c2nnn(C[C@H](O)CO)c2n1` and `Nc1ncnc2nn(C[C@H](O)CO)nc12` cannot be ordered by IC50: > 50 µg/mL for the first, > 100 µg/mL for the second.

`C[C@H](Cn1nc2ncnc(N)c2n1)OCP(=O)(O)O` and `Nc1ncnc2c1nnn2CCOCP(=O)(O)O` cannot be ordered by IC50: > 40 µg/mL for the first, > 100 µg/mL for the second.

Tested on: Cytomegalovirus
Test: Antiviral activity against cytomegalovirus (CMV) Davis strain in HEL cell culture
Type: functional, organism-based
Details: Human betaherpesvirus 5, HEL
How it was run: as §1

`C[C@@H](Cn1nnc2c(O)nc(N)nc21)OCP(=O)(O)O` and `C[C@H](Cn1nnc2c(N)nc(N)nc21)OCP(=O)(O)O` cannot be ordered by IC50: > 40 µg/mL for the first, > 50 µg/mL for the second.

`C[C@H](Cn1nc2ncnc(N)c2n1)OCP(=O)(O)O` and `Nc1ncnc2c1nnn2CCOCP(=O)(O)O` cannot be ordered by IC50: > 40 µg/mL for the first, > 100 µg/mL for the second.

Tested on: Human alphaherpesvirus 3
Test: Antiviral activity in TK+ varicella zoster virus (VZV) 07/1 strain in HEL cell culture
Type: functional, organism-based
Details: Human alphaherpesvirus 3, HEL

`C[C@@H](Cn1nnc2c(O)nc(N)nc21)OCP(=O)(O)O` and `C[C@H](Cn1nnc2c(N)nc(N)nc21)OCP(=O)(O)O` cannot be ordered by IC50: > 40 µg/mL for the first, > 50 µg/mL for the second.

`Nc1nc(N)c2nnn(C[C@H](O)CO)c2n1` and `Nc1ncnc2c1nnn2CCOCP(=O)(O)O` cannot be ordered by IC50: > 50 µg/mL for the first, > 100 µg/mL for the second.

With `C[C@H](Cn1nc2ncnc(N)c2n1)OCP(=O)(O)O` the IC50 was 5 µg/mL (≈ 17.3 µM).

Tested on: Human alphaherpesvirus 3
Test: Antiviral activity in TK+ varicella zoster virus (VZV) OKA strain in HEL cell culture
Type: functional, organism-based
Details: Human alphaherpesvirus 3, HEL

Going from `C[C@@H](Cn1nnc2c(O)nc(N)nc21)OCP(=O)(O)O` to `C[C@H](Cn1nnc2c(N)nc(N)nc21)OCP(=O)(O)O`, the IC50 rises from 10 µg/mL (≈ 32.9 µM) to > 50 µg/mL.

`Nc1nc(N)c2nnn(C[C@H](O)CO)c2n1` and `Nc1ncnc2nn(C[C@H](O)CO)nc12` cannot be ordered by IC50: > 50 µg/mL for the first, > 40 µg/mL for the second.

Compared with `C[C@H](Cn1nc2ncnc(N)c2n1)OCP(=O)(O)O`, `Nc1ncnc2c1nnn2CCOCP(=O)(O)O` is higher in IC50: 10 µg/mL (≈ 34.7 µM) for the first, > 100 µg/mL for the second.

Tested on: Human immunodeficiency virus 1
Test: Inhibition of human immunodeficiency virus-1 (HIV-1) induced cytopathicity in human MT-4 cells
Type: functional, organism-based
Details: Human immunodeficiency virus 1, MT4
How it was run: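 MT-4 cells (~4 × 10⁵ cells/mL) were infected with HIV-1(IIIB) at 100 CCID50 per µL. Infected cells were seeded into wells containing compound dilutions and incubated 5 days at 37 °C. Viable cells were then counted by trypan blue exclusion in a blood cell counting chamber.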

`C[C@@H](Cn1nnc2c(O)nc(N)nc21)OCP(=O)(O)O` and `C[C@H](Cn1nnc2c(N)nc(N)nc21)OCP(=O)(O)O` are within 1.5-fold of each other in IC50: 52.7 µg/mL (≈ 173 µM) for the first, 44.4 µg/mL (≈ 146 µM) for the second.

`C[C@H](Cn1nc2ncnc(N)c2n1)OCP(=O)(O)O` and `Nc1ncnc2c1nnn2CCOCP(=O)(O)O` cannot be ordered by IC50: > 100 µg/mL for the first, > 100 µg/mL for the second.
